Assay outcomes from PubChem BioAssay.
This is a sample that favours compounds with a hit; in the whole collection about 3% have one here.
Wee1 degr inh = blocks degradation of human Wee1 kinase. 1.2% of 220,000 active. P30291. reporter increase, % at 5 µM. HeLa Luc-Wee1K328M stability, luciferase luminescence; 100% = proteasome inhibitor MG132 effect;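 active means activation above the mean of all tested compounds plus 3 SD, set per screening run, cut at about 8.8% in these data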;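 further: cells exposed to compound for 20 h before luminescence read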
NPY-Y1 PAM-ag = potentiators or agonists of human neuropeptide Y receptor Y1; P25929; NPY-Y1 expressing cells, potentiator/agonist activation; activation, % at 3.6 µM; 0.37% of 220,000 active; AID 1304; in the data active means activation above about 33%, passing the limit was not always enough;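 further: cells stimulated with NPY at EC10 then isoproterenol at EC100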
Target sequence (P25929 whole entry, looked up): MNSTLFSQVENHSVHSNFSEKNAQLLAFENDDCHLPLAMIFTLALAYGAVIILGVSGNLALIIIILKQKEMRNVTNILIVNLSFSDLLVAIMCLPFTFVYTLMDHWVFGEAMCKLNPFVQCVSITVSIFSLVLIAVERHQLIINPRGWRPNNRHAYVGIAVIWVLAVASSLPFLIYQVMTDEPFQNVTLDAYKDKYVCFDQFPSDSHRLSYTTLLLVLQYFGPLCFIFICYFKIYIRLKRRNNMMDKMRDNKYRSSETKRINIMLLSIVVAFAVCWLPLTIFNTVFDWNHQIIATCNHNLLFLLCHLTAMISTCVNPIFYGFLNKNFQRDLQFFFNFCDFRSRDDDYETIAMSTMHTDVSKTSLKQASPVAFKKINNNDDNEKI
Hsp70 act = transcriptional activators of Hsp70; HeLa Hsp70 promoter luciferase reporter, luminescence; scaled: vehicle 0, proteasome-inhibitor control 100%; activation, % at 10 µM; 0.04% of 200,000 active;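 active means activation above the mean across all tested compounds plus 3 SD, cutoff set per campaign, cut at about 5.5% in these data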
NPY Y1 blocker = blocks the human neuropeptide Y Y1 receptor. AID 1040. 1% of 200,000 active. P25929. HEK293-CNG Y1 cells, membrane potential fluorescence; NPY at EC95, then isoproterenol. inhibition, % at 3.6 µM;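 active means inhibition above the campaign mean inhibition of all tested compounds plus 3 SD, cut at about 20% in these data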
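Material: HEK293 Y1/CNG channel cell line | Also added: NPY (25 nM), isoproterenol (1 µM), Ro 20-1724 (25 µM) | Compound: One concentration, 3.6 µM, in 0.4% DMSO | Schedule: 3 h dye uptake, 1 h room-temperature compound, 45 min post-isoproterenol | Signal: Membrane-potential fluorescent dye readout | Read-out: % inhibition of NPY effect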
NPY-Y2 antag = NPY-Y2 (human) receptor antagonism; P49146; NPY-Y2 expressing cells, antagonist mode; inhibition, % at 2.7 µM; 0.99% of 140,000 active; AID 793
NPY-Y2 PAM-ag = human NPY-Y2 potentiation or agonism, primary screen; P49146; AID 1359; cells expressing NPY-Y2, potentiator/agonist read-out; activation, % at 3.6 µM; 0.45% of 220,000 active; in the data active means activation above about 27%;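 further: cells stimulated with NPY near EC25 plus isoproterenol at EC100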
NPY-Y1 ant conf = human NPY-Y1 antagonism, confirmation. shares compounds with NPY Y1 blocker. HEK293-CNG NPY-Y1, membrane potential fluorescence, cAMP; NPY challenge against isoproterenol-raised cAMP. inhibition, % at 3.6 µM. 21% of 1,200 active. AID 1254; in the data active means inhibition above about 20%
NPY2 antag ctr = human NPY-Y2 antagonism in NPY-Y1 counter-screen; AID 1255; shares compounds with NPY Y1 blocker; inhibition, % at 3.6 µM; HEK293 NPY-Y2 CNG membrane potential fluorescence; cells given NPY, then isoproterenol; 28% of 1,200 active
Large screens that a line does not name were inactive (follow-up assays come after a bar, where shown). Unless noted, no stated cut-off is given here; in the data, active means inhibition above about 17%; inactive means the rest.

c1ccc(COc2ccccc2CNC2CCCC2)cc1	NPY Y1 blocker 32 (no result: NPY-Y2 antag) | NPY-Y1 ant conf inactive | NPY2 antag ctr inactive
COc1ccc(/C(C)=C2\SC(=S)N(CCC(=O)O)C2=O)cc1	NPY Y1 blocker 23 | NPY-Y1 ant conf inactive | NPY2 antag ctr inactive
COc1ccc(CN(Cc2cc3cc(OC)c(OC)cc3[nH]c2=O)C(=O)NC2CCCCC2)cc1	none
N=c1c2c3c(sc2nc2n1CCCCC2)CCCCC3	NPY Y1 blocker 20 | NPY-Y1 ant conf inactive | NPY2 antag ctr inactive
Cc1ccc(Cn2cccc(-c3nc4ccccc4s3)c2=O)cc1	none
O=C(COC(=O)/C=C/c1ccc([N+](=O)[O-])cc1)NCc1ccc2c(c1)OCO2	none (no result: Hsp70 act, NPY Y1 blocker, NPY-Y2 antag)
COc1ccc(OC)c(CNc2nc3ccccc3n2CCN2CCCCC2)c1	NPY Y1 blocker 33 | NPY-Y1 ant conf 22 | NPY2 antag ctr 18
CCOc1ccc(N2C(=O)CC(N(CCc3ccc(OC)cc3)C(=O)/C=C/C(=O)O)C2=O)cc1 (stereo not given)	none (no result: NPY-Y2 antag)
CC(C)C[C@H](NC(=O)c1nc[nH]c1C(=O)NC1CCN(C(=O)OC(C)(C)C)CC1)C(=O)OC(C)(C)C	none (no result: NPY-Y2 antag)
Cc1ccccc1N/C(SCc1ccc(Cl)cc1)=C(/C#N)C(=O)NCc1ccco1	NPY Y1 blocker 34 | NPY-Y1 ant conf inactive | NPY2 antag ctr inactive
CN(C1=NC(=O)C(CC(=O)O)S1)c1ccc(O)cc1 (stereo not given)	none (no result: NPY-Y2 antag)
Cc1ccc(C(=O)Nc2ccc(C(=O)O)cc2)cc1S(=O)(=O)NCc1ccccc1	none (no result: NPY-Y2 antag)
C=CCOc1ccc(Br)cc1/C=N/O	NPY Y1 blocker 24 | NPY-Y1 ant conf inactive | NPY2 antag ctr inactive
O=C(Nc1ccc(C(F)(F)F)cc1Cl)c1ccc(Cn2cc(Br)cn2)o1	NPY Y1 blocker 22 | NPY-Y1 ant conf inactive | NPY2 antag ctr inactive
O=C(Cc1ccccc1)N/N=C/c1ccc[nH]1	none (no result: Hsp70 act, NPY Y1 blocker, NPY-Y2 antag)
Cc1cccc(NC(=S)NC(=O)c2cc(-c3ccccc3)nc3ccccc23)c1	NPY Y1 blocker 21 | NPY-Y1 ant conf inactive | NPY2 antag ctr 20
CCOC(=O)C1=C(C)NC(SCC(=O)O)=NC1c1ccccc1 (stereo not given)	none
CSc1ccc(C2c3[nH]c4ccccc4c3CCN2C(=O)c2cc(C)n(C)n2)cc1 (stereo not given)	NPY Y1 blocker 27 (no result: NPY-Y2 antag) | NPY-Y1 ant conf inactive | NPY2 antag ctr 41
COC(=O)c1cc(OC)c(OC)cc1NC(=O)c1cc(-c2ccccc2)nc2ccccc12	none
O=C1/C(=C/c2ccccn2)SC(=S)N1NS(=O)(=O)c1ccccc1	NPY Y1 blocker 24 (no result: NPY-Y2 antag) | NPY-Y1 ant conf inactive | NPY2 antag ctr inactive
c1ccc(OCc2nn3c(C4CCCCC4)nnc3s2)cc1	NPY Y1 blocker 27 | NPY-Y1 ant conf inactive | NPY2 antag ctr inactive
CC(=O)N(CCC(c1ccccc1)c1ccco1)Cc1cccs1 (stereo not given)	none
Cc1ccc(C(C)C)c(OCc2nn(CC(=O)c3ccc(Cl)cc3)c3[n+]2CCCCC3)c1	NPY Y1 blocker 35 (no result: NPY-Y2 antag) | NPY-Y1 ant conf inactive | NPY2 antag ctr 18
Cc1cc(C(=O)N2CCc3c([nH]c4ccccc34)C2c2cccc(Cl)c2)nn1C (stereo not given)	NPY Y1 blocker 36 (no result: NPY-Y2 antag) | NPY-Y1 ant conf inactive | NPY2 antag ctr 61
CC1CC(=O)NN=C1c1cccs1 (stereo not given)	none (no result: Hsp70 act, NPY Y1 blocker, NPY-Y2 antag)
Cc1cn(S(=O)(=O)c2ccc(Br)c3ccccc23)cn1	NPY Y1 blocker 27 | NPY-Y1 ant conf inactive | NPY2 antag ctr inactive
CCC(C)(C)n1nnnc1C(C(C)C)N(Cc1cccnc1)Cc1ccco1 (stereo not given)	none (no result: NPY-Y2 antag)
O=C(O)CSC1=NC(=Nc2ccc(Cl)cc2)C2(CCCCC2)N1c1cccc(C(=O)O)c1	none
CCCCN(c1ccc(C(=O)OC)cc1)S(=O)(=O)c1ccccc1	NPY Y1 blocker 86 (no result: NPY-Y2 antag) | NPY-Y1 ant conf inactive | NPY2 antag ctr inactive
O=C(c1ccco1)N1CCN(S(=O)(=O)c2ccc(S(=O)(=O)NC3CCCC3)cc2)CC1	NPY Y1 blocker 20 | NPY-Y1 ant conf inactive | NPY2 antag ctr inactive
